We go through nine compounds from ChEMBL document CHEMBL2311306, “The precise chemical-physical nature of the pharmacore in FK506 binding protein inhibition: ElteX, a New class of nanomolar FKBP12 ligands” (J Med Chem, 2013).

For one test, the target named is Peptidyl-prolyl cis-trans isomerase FKBP1A (Homo sapiens) (UniProt P62942). As to the kind of experiment: Binding affinity to FKBP12 PPI domain (unknown origin) in water bulk solution by fluorescence spectrophotometric analysis relative to FK506.
Peptidyl-prolyl cis-trans isomerase FKBP1A (Homo sapiens), sequence (P62942 whole entry, the tested form may be a part): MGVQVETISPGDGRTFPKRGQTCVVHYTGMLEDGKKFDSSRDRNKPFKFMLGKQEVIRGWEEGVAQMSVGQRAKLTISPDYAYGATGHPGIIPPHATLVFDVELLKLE
Consider `C=CC[C@@H]1/C=C(\C)C[C@H](C)C[C@H](OC)[C@H]2O[C@@](O)(C(=O)C(=O)N3CCCC[C@H]3C(=O)O[C@H](/C(C)=C/[C@@H]3CC[C@@H](O)[C@H](OC)C3)[C@H](C)[C@@H](O)CC1=O)[C@H](C)C[C@@H]2OC`, for which the Ratio worked out at 1.
Same read-out and setting: the result for `CCCC(CCc1ccccc1)NC(=O)[C@@H]1CCCCN1C(=O)C(=O)c1ccccc1` (mixture of isomers) reads 5; that for `CCC(C)(C)C(=O)C(=O)N1CCCC[C@H]1C(=O)O[C@H](CCc1ccccc1)c1ccccc1`, 25; that for `COc1cc(OC)c(C(=O)C(=O)N2CCCC[C@H]2C(=O)OC(CCCc2ccccc2)CCCc2ccncc2)c(OC)c1` (some centres undefined), 1.2.
Still for that read-out and setting: the result for `CO[C@H]1C[C@@H]2CC[C@@H](C)[C@@](O)(O2)C(=O)C(=O)N2CCCC[C@H]2C(=O)O[C@H]([C@H](C)C[C@@H]2CC[C@@H](O)[C@H](OC)C2)CC(=O)[C@H](C)/C=C(\C)[C@@H](O)[C@@H](OC)C(=O)[C@H](C)C[C@H](C)/C=C/C=C/C=C/1C` reads 0.5; that for `CCC[C@@H](CCc1ccccc1)OC(=O)[C@@H]1CCCCN1C(=O)C(=O)c1ccccc1`, 1.1; that for `CCC[C@H](CCc1ccccc1)OC(=O)[C@@H]1CCCCN1C(=O)C(=O)c1ccccc1`, 1.6.
Same read-out and setting: the figure for `CCC(C)(C)C(=O)C(=O)N1CCCC[C@H]1C(=O)O[C@@H](CCc1ccccc1)c1ccccc1` is 750.

Another test has the same target. The test is described as follows: Apparent binding affinity to FKBP12 PPI domain (unknown origin) in PBS at pH 7 by fluorescence spectrophotometric analysis relative to FK506. In short, it runs like this: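 FKBP12, final 1 µM, diluted from a PBS stock (pH 7.4, 0.15 M NaCl) into phosphate buffer at 15 °C. Ligand 1–200 nM, final DMSO <0.3% v/v. Intrinsic Trp fluorescence quenching: excitation 280 nm, emission 325 nm, ligand-only spectra subtracted. Apparent Kd fitted from intensity versus ligand concentration, expressed as ratio to FK506 under identical conditions. At least 2 replicates, 3–4 at low concentrations.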
With `O=C(C(=O)N1CCCC[C@H]1C(=O)NCCCc1ccccc1)c1ccccc1`, the Kd(app) amounted to 0.5.
